Reference: ChEMBL document CHEMBL3425482, “Structure-guided design and optimization of dipeptidyl inhibitors of norovirus 3CL protease. Structure-activity relationships and biochemical, X-ray crystallographic, cell-based, and in vivo studies” (J Med Chem, 2015)

target: Prothrombin (Homo sapiens) (UniProt P00734); experiment: Inhibition of human thrombin after 10 mins incubation by chromogenic substrate hydrolysis assay; details: not given

inhibition [%] | Structure (SMILES)
0 | O=C[C@H](C[C@@H]1CCNC1=O)NC(=O)[C@H](CC1CCCCC1)NC(=O)OCc1cccc(Br)c1
0 | O=C[C@H](C[C@@H]1CCNC1=O)NC(=O)[C@H](CC1CCCCC1)NC(=O)OCc1cccc(Cl)c1

The remaining lines, values behind:

Structure (SMILES) | inhibition [%]
CCOP(=O)(OCC)C(O)[C@H](C[C@@H]1CCNC1=O)NC(=O)[C@H](CC1CCCCC1)NC(=O)OCc1cccc(Br)c1 (stereo partly drawn) | 0
CCOP(=O)(OCC)C(O)[C@H](C[C@@H]1CCNC1=O)NC(=O)[C@H](CC1CCCCC1)NC(=O)OCc1cccc(Cl)c1 (stereo partly drawn) | 0

target: Coagulation factor X (Homo sapiens) (UniProt P00742); experiment: Inhibition of human factor 10a using Pefachrome-tPA substrate; details: concentration not given here
Sequence (P00742 41-179 limits assumed): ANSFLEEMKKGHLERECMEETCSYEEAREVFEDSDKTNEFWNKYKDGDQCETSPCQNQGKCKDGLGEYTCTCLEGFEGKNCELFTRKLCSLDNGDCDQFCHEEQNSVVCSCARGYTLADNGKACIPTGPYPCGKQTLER
Sequence (P00742 235-488 limits assumed): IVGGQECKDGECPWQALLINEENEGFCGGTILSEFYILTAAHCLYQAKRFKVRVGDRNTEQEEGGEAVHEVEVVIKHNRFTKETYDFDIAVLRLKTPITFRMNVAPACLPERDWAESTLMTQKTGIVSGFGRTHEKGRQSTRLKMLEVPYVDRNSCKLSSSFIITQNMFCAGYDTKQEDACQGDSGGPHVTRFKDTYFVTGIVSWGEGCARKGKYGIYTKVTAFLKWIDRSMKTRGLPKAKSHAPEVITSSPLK

inhibition [%] | Structure (SMILES)
0 | O=C[C@H](C[C@@H]1CCNC1=O)NC(=O)[C@H](CC1CCCCC1)NC(=O)OCc1cccc(Br)c1
1 | O=C[C@H](C[C@@H]1CCNC1=O)NC(=O)[C@H](CC1CCCCC1)NC(=O)OCc1cccc(Cl)c1

More lines, now with the values behind:

Structure (SMILES) | inhibition [%]
CCOP(=O)(OCC)C(O)[C@H](C[C@@H]1CCNC1=O)NC(=O)[C@H](CC1CCCCC1)NC(=O)OCc1cccc(Br)c1 (stereo partly drawn) | 6
CCOP(=O)(OCC)C(O)[C@H](C[C@@H]1CCNC1=O)NC(=O)[C@H](CC1CCCCC1)NC(=O)OCc1cccc(Cl)c1 (stereo partly drawn) | 0

target: T1, Carboxypeptidase A1 (Homo sapiens) (UniProt P15085); experiment: Inhibition of carboxypeptidase A (unknown origin); details: concentration not given here
T1 sequence (whole entry): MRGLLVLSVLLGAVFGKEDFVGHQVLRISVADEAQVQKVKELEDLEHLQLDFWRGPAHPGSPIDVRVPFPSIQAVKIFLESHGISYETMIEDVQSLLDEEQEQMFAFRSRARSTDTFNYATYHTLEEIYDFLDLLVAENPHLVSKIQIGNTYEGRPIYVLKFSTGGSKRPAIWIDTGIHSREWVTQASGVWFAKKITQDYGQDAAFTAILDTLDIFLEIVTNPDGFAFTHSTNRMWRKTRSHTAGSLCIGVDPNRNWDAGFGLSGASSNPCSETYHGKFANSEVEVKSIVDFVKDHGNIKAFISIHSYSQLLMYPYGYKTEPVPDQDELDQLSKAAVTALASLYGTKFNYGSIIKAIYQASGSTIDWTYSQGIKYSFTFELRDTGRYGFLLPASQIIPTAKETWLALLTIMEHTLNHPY

inhibition [%] | Structure (SMILES)
11.6 | O=C[C@H](C[C@@H]1CCNC1=O)NC(=O)[C@H](CC1CCCCC1)NC(=O)OCc1cccc(Br)c1
12 | O=C[C@H](C[C@@H]1CCNC1=O)NC(=O)[C@H](CC1CCCCC1)NC(=O)OCc1cccc(Cl)c1

Second part, the molecule before the results:

Structure (SMILES) | inhibition [%]
CCOP(=O)(OCC)C(O)[C@H](C[C@@H]1CCNC1=O)NC(=O)[C@H](CC1CCCCC1)NC(=O)OCc1cccc(Br)c1 (stereo partly drawn) | 0
CCOP(=O)(OCC)C(O)[C@H](C[C@@H]1CCNC1=O)NC(=O)[C@H](CC1CCCCC1)NC(=O)OCc1cccc(Cl)c1 (stereo partly drawn) | 14.3

test system: not listed separately; experiment: Antiviral activity against Murine norovirus 1 infected in Balb/c mouse assessed as reduction in viral titers in large intestine at 10 mg/kg, ip twice daily started 4 hrs prior to infection measured after 72 hrs post infection; details: route intraperitoneal

Structure (SMILES) | fold change (FC)
O=C[C@H](C[C@@H]1CCNC1=O)NC(=O)[C@H](CC1CCCCC1)NC(=O)OCc1cccc(Cl)c1 | 7.98

target: T2, Neutrophil elastase (Homo sapiens) (UniProt P08246); experiment: Inhibition of human neutrophil elastase; details: concentration not given here
T2 sequence (whole entry): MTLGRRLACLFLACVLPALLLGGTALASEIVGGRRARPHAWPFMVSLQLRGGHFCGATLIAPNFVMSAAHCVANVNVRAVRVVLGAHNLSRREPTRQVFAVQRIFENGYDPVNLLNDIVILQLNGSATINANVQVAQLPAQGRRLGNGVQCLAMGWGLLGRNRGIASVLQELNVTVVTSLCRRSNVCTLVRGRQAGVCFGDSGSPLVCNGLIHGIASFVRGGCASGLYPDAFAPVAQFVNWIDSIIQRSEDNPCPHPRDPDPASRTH

inhibition [%] | Structure (SMILES)
26.5 | O=C[C@H](C[C@@H]1CCNC1=O)NC(=O)[C@H](CC1CCCCC1)NC(=O)OCc1cccc(Br)c1
15 | O=C[C@H](C[C@@H]1CCNC1=O)NC(=O)[C@H](CC1CCCCC1)NC(=O)OCc1cccc(Cl)c1

Further lines, the molecule ahead of its results:

Structure (SMILES) | inhibition [%]
CCOP(=O)(OCC)C(O)[C@H](C[C@@H]1CCNC1=O)NC(=O)[C@H](CC1CCCCC1)NC(=O)OCc1cccc(Br)c1 (stereo partly drawn) | 63
CCOP(=O)(OCC)C(O)[C@H](C[C@@H]1CCNC1=O)NC(=O)[C@H](CC1CCCCC1)NC(=O)OCc1cccc(Cl)c1 (stereo partly drawn) | 86.5

test system: not listed separately; experiment: Antiviral activity against Murine norovirus 1 infected in mouse RAW264.7 cells assessed as inhibition of viral replication; type: functional, cell-based; details: not given
Method in brief: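 RAW264.7 mouse macrophages were kept in DMEM with 2–5% FBS. Serially diluted compound (DMSO ≤0.5%) was added to confluent monolayers. Cells were infected immediately with MNV-1 at MOI 0.05–0.1 and held 48 h at 37 °C. After freeze-thaw, virus titres were read by TCID50. EC50 came from nonlinear variable-slope regression of inhibition versus log concentration.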

EC50 [µM] | Structure (SMILES)
0.08 | O=C[C@H](C[C@@H]1CCNC1=O)NC(=O)[C@H](CC1CCCCC1)NC(=O)OCc1cccc(Cl)c1

test system: not listed separately; experiment: Inhibition of Norovirus recombinant 3CL protease using Edans-EPDFHLQGPEDLAK-Dabcyl as substrate for 30 mins by fluorometry; details: not given

IC50 [µM] | Structure (SMILES)
1.2 | O=C[C@H](C[C@@H]1CCNC1=O)NC(=O)[C@H](CC1CCCCC1)NC(=O)OCc1cccc(F)c1
0.3 | O=C[C@H](C[C@@H]1CCNC1=O)NC(=O)[C@H](CC1CCCCC1)NC(=O)OCc1cccc(Br)c1
0.1 | O=C[C@H](C[C@@H]1CCNC1=O)NC(=O)[C@H](CC1CCCCC1)NC(=O)OCc1cccc(Cl)c1
0.35 | O=C[C@H](C[C@@H]1CCNC1=O)NC(=O)[C@H](CC1CCCCC1)NC(=O)OCc1cccc(I)c1
0.9 | O=C[C@H](C[C@@H]1CCNC1=O)NC(=O)[C@H](CC1CCCCC1)NC(=O)OCc1ccccc1F

More lines, now with the values behind:

Structure (SMILES) | IC50 [µM]
O=C(N[C@@H](CC1CCCCC1)C(=O)N[C@@H](C[C@@H]1CCNC1=O)C(O)S(=O)(=O)O)OCc1ccccc1Cl (stereo partly drawn) | 0.7
CC(C)C[C@H](NC(=O)OCc1ccccc1)C(=O)N[C@@H](C[C@@H]1CCNC1=O)C(=O)C(=O)NC1CC1 | 3.4
CC(C)C[C@H](NC(=O)OCc1ccccc1)C(=O)N[C@H](C=O)C[C@@H]1CCNC1=O | 0.6
O=C(N[C@@H](CC1CCCCC1)C(=O)N[C@@H](C[C@@H]1CCNC1=O)C(O)S(=O)(=O)O)OCc1ccccc1 (stereo partly drawn) | 0.4
COc1cccc(COC(=O)N[C@@H](CC2CCCCC2)C(=O)N[C@H](C=O)C[C@@H]2CCNC2=O)c1 | 1.4
CCOP(=O)(OCC)C(O)[C@H](C[C@@H]1CCNC1=O)NC(=O)[C@H](CC1CCCCC1)NC(=O)OCc1cccc(Br)c1 (stereo partly drawn) | 6.5
N#Cc1cccc(COC(=O)N[C@@H](CC2CCCCC2)C(=O)N[C@H](C=O)C[C@@H]2CCNC2=O)c1 | > 10
O=C(N[C@@H](CC1CCCCC1)C(=O)N[C@@H](C[C@@H]1CCNC1=O)C(O)S(=O)(=O)O)OCc1cccc(Br)c1 (stereo partly drawn) | 0.15
CC(C)C[C@H](NC(=O)OCc1cccc(Cl)c1)C(=O)N[C@H](C=O)C[C@@H]1CCNC1=O | 0.9
O=C(N[C@@H](CC1CCCCC1)C(=O)N[C@@H](C[C@@H]1CCNC1=O)C(=O)C(=O)NC1CC1)OCc1cccc(F)c1 | 3.5
CCOP(=O)(OCC)C(O)[C@H](C[C@@H]1CCNC1=O)NC(=O)[C@H](CC1CCCCC1)NC(=O)OCc1cccc(Cl)c1 (stereo partly drawn) | > 10

target: Plasminogen (Homo sapiens) (UniProt P00747); experiment: Inhibition of plasmin (unknown origin); details: concentration not given here
Sequence (P00747 97-580 limits assumed): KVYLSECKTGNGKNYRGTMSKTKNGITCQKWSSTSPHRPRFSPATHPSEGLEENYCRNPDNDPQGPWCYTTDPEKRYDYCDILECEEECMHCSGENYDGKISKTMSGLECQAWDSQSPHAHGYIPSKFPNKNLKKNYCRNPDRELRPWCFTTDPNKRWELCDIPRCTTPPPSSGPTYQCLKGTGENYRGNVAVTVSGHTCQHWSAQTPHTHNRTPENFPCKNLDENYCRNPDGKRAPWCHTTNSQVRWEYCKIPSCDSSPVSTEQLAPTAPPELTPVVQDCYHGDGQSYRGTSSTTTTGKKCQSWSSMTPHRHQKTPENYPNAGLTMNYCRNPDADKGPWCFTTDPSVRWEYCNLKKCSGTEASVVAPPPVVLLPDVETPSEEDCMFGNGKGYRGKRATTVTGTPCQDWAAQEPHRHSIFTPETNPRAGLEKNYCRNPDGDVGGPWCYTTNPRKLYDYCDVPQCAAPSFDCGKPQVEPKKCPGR
Sequence (P00747 581-810 limits assumed): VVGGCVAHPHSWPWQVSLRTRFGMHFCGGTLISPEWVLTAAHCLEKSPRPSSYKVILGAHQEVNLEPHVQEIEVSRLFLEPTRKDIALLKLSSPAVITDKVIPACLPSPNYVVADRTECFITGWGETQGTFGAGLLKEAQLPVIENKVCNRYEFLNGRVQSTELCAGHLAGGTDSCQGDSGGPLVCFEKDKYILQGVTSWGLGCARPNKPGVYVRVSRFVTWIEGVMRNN

inhibition [%] | Structure (SMILES)
7 | O=C[C@H](C[C@@H]1CCNC1=O)NC(=O)[C@H](CC1CCCCC1)NC(=O)OCc1cccc(Br)c1
0 | O=C[C@H](C[C@@H]1CCNC1=O)NC(=O)[C@H](CC1CCCCC1)NC(=O)OCc1cccc(Cl)c1

Further lines, the molecule ahead of its results:

Structure (SMILES) | inhibition [%]
CCOP(=O)(OCC)C(O)[C@H](C[C@@H]1CCNC1=O)NC(=O)[C@H](CC1CCCCC1)NC(=O)OCc1cccc(Br)c1 (stereo partly drawn) | 13
CCOP(=O)(OCC)C(O)[C@H](C[C@@H]1CCNC1=O)NC(=O)[C@H](CC1CCCCC1)NC(=O)OCc1cccc(Cl)c1 (stereo partly drawn) | 15

organism: Homo sapiens; experiment: Inhibition of chymotrypsin (unknown origin); details: concentration not given here

inhibition [%] | Structure (SMILES)
0 | O=C[C@H](C[C@@H]1CCNC1=O)NC(=O)[C@H](CC1CCCCC1)NC(=O)OCc1cccc(Br)c1
0 | O=C[C@H](C[C@@H]1CCNC1=O)NC(=O)[C@H](CC1CCCCC1)NC(=O)OCc1cccc(Cl)c1

Continued, molecule first:

Structure (SMILES) | inhibition [%]
CCOP(=O)(OCC)C(O)[C@H](C[C@@H]1CCNC1=O)NC(=O)[C@H](CC1CCCCC1)NC(=O)OCc1cccc(Br)c1 (stereo partly drawn) | 0
CCOP(=O)(OCC)C(O)[C@H](C[C@@H]1CCNC1=O)NC(=O)[C@H](CC1CCCCC1)NC(=O)OCc1cccc(Cl)c1 (stereo partly drawn) | 2.4

test system: not listed separately; experiment: Antiviral activity against Murine norovirus 1 infected in Balb/c mouse assessed as reduction in viral titers in small intestine at 10 mg/kg, ip twice daily started 4 hrs prior to infection measured after 72 hrs post infection; details: route intraperitoneal

Structure (SMILES) | fold change (FC)
O=C[C@H](C[C@@H]1CCNC1=O)NC(=O)[C@H](CC1CCCCC1)NC(=O)OCc1cccc(Cl)c1 | 42.12

test system: Norovirus; experiment: Antiviral activity against Norovirus infected in human HG23 cells; type: functional, cell-based; details: not given

EC50 [µM] | Structure (SMILES)
0.09 | O=C[C@H](C[C@@H]1CCNC1=O)NC(=O)[C@H](CC1CCCCC1)NC(=O)OCc1cccc(F)c1
0.03 | O=C[C@H](C[C@@H]1CCNC1=O)NC(=O)[C@H](CC1CCCCC1)NC(=O)OCc1cccc(Br)c1
0.02 | O=C[C@H](C[C@@H]1CCNC1=O)NC(=O)[C@H](CC1CCCCC1)NC(=O)OCc1cccc(Cl)c1
0.05 | O=C[C@H](C[C@@H]1CCNC1=O)NC(=O)[C@H](CC1CCCCC1)NC(=O)OCc1cccc(I)c1
0.08 | O=C[C@H](C[C@@H]1CCNC1=O)NC(=O)[C@H](CC1CCCCC1)NC(=O)OCc1ccccc1F

The next lines start with the molecule.

Structure (SMILES) | EC50 [µM]
O=C(N[C@@H](CC1CCCCC1)C(=O)N[C@@H](C[C@@H]1CCNC1=O)C(O)S(=O)(=O)O)OCc1ccccc1Cl (stereo partly drawn) | 0.07
CC(C)C[C@H](NC(=O)OCc1ccccc1)C(=O)N[C@@H](C[C@@H]1CCNC1=O)C(=O)C(=O)NC1CC1 | 1.1
CC(C)C[C@H](NC(=O)OCc1ccccc1)C(=O)N[C@H](C=O)C[C@@H]1CCNC1=O | 0.2
O=C(N[C@@H](CC1CCCCC1)C(=O)N[C@@H](C[C@@H]1CCNC1=O)C(O)S(=O)(=O)O)OCc1ccccc1 (stereo partly drawn) | 0.06
COc1cccc(COC(=O)N[C@@H](CC2CCCCC2)C(=O)N[C@H](C=O)C[C@@H]2CCNC2=O)c1 | 0.15
CCOP(=O)(OCC)C(O)[C@H](C[C@@H]1CCNC1=O)NC(=O)[C@H](CC1CCCCC1)NC(=O)OCc1cccc(Br)c1 (stereo partly drawn) | 0.15
N#Cc1cccc(COC(=O)N[C@@H](CC2CCCCC2)C(=O)N[C@H](C=O)C[C@@H]2CCNC2=O)c1 | 0.2
O=C(N[C@@H](CC1CCCCC1)C(=O)N[C@@H](C[C@@H]1CCNC1=O)C(O)S(=O)(=O)O)OCc1cccc(Br)c1 (stereo partly drawn) | 0.03
CC(C)C[C@H](NC(=O)OCc1cccc(Cl)c1)C(=O)N[C@H](C=O)C[C@@H]1CCNC1=O | 0.1
O=C(N[C@@H](CC1CCCCC1)C(=O)N[C@@H](C[C@@H]1CCNC1=O)C(=O)C(=O)NC1CC1)OCc1cccc(F)c1 | 0.3
CCOP(=O)(OCC)C(O)[C@H](C[C@@H]1CCNC1=O)NC(=O)[C@H](CC1CCCCC1)NC(=O)OCc1cccc(Cl)c1 (stereo partly drawn) | 0.06

organism: Bos taurus; experiment: Inhibition of bovine trypsin; details: concentration not given here

inhibition [%] | Structure (SMILES)
0 | O=C[C@H](C[C@@H]1CCNC1=O)NC(=O)[C@H](CC1CCCCC1)NC(=O)OCc1cccc(Br)c1
5 | O=C[C@H](C[C@@H]1CCNC1=O)NC(=O)[C@H](CC1CCCCC1)NC(=O)OCc1cccc(Cl)c1

Further lines, the molecule ahead of its results:

Structure (SMILES) | inhibition [%]
CCOP(=O)(OCC)C(O)[C@H](C[C@@H]1CCNC1=O)NC(=O)[C@H](CC1CCCCC1)NC(=O)OCc1cccc(Br)c1 (stereo partly drawn) | 1
CCOP(=O)(OCC)C(O)[C@H](C[C@@H]1CCNC1=O)NC(=O)[C@H](CC1CCCCC1)NC(=O)OCc1cccc(Cl)c1 (stereo partly drawn) | 8.8
